95 compounds from ChEMBL document CHEMBL4513216, “Probing the Open Global Health Chemical Diversity Library for Multistage-Active Starting Points for Next-Generation Antimalarials” (ACS Infect Dis, 2020) can be followed below.

The series can be described thus: Toxicity liver stage against HepG2, at 10uM. Format: cell-based. The conditions noted are these: human, HepG2-A16-CD81EGFP cells; read-out: INHIBITION
Set-up: test concentration 10 uM, cell line HepG2-A16-CD81EGFP. In outline: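 Uninfected HepG2-A16-CD81EGFP cells, 3 × 10^3 per well, 1536-well, plated on prespotted compound at 10 μM final, parasite-free screening media added to match infected plates; puromycin 10 μM positive, DMSO 0.5% negative; run in parallel with 48 h PbLuc assay at 37 °C, 5% CO2; viability by CellTiter-Glo luminescence, normalized to controls.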
On to `COc1ccc(NC(=O)c2nc3ccccc3n(C)c2=O)cc1OC`, for which the cytotoxicity at 10 µM is -7.36%.

On to `Cc1cc(Cl)ccc1-n1ncc(C(=O)NCC2COC(C)(C)O2)c1N` (stereo not given), for which the cytotoxicity at 10 µM is -2.25%.

`O=c1n(Cc2ccccc2F)nc2ncccn12`: the cytotoxicity at 10 µM is -4.49%.

Take `CC(=O)Nc1ccc(SCCCC(=O)NCC2CCCO2)nn1` (stereo not given): the cytotoxicity at 10 µM is -8.67%.

In the case of `CN(C)S(=O)(=O)NCC(Cc1cccc(F)c1)N1CCNC1=O` (stereo not given), the cytotoxicity at 10 µM was -3.55%.

Consider `CC(C)(C)OC(=O)N1CCN(C(=O)c2cnn3c2OCCC3)CC1`, for which the cytotoxicity at 10 µM is -2%.

For the compound `CCC(=O)N1CCN(c2cc(N(C)C)cnn2)CC1`, the cytotoxicity at 10 µM was determined as 2%.

Turning to `COc1ccc(CN2C[C@@H]3CN(S(=O)(=O)C4CC4)C[C@@H]3C2=O)cc1`, the cytotoxicity at 10 µM is -4.01%.

On to `COCCN1C(=O)CCC12CCCN(C(=O)CC1CC1)CC2` (stereo not given), for which the cytotoxicity at 10 µM is 0.346%.

Take `COCCN1C(=O)C2(CCC(C(=O)Nc3cccc(C)c3)CC2)N=C1C` (stereo not given): the cytotoxicity at 10 µM amounted to 9.76%.

`O=C(NC1CC1)c1nc2c(s1)CCCN2c1ccccc1`: the cytotoxicity at 10 µM is -157%.

As for `O=S(=O)(C1CC1)N1CCOC2(CCCN(c3ccccc3)C2)C1` (stereo not given), the cytotoxicity at 10 µM was -4.54%.

On to `Cc1cnc(N2C[C@@H]3CCN(CC4CC4)C(=O)[C@H]3C2)nc1`, for which the cytotoxicity at 10 µM is 3.47%.

Take `O=S(=O)(C1CC1)N1CCC2(CCCN(c3ncc(F)cn3)C2)C1` (stereo not given): the cytotoxicity at 10 µM was 11.5%.

Take `CC(=O)N1CCC2(CC1)c1ncc(-c3ccccc3)n1CCN2C(C)=O`: the cytotoxicity at 10 µM was 10.5%.

In the case of `COc1ccc(N2CCCC3(C2)CN(c2ncccn2)CCO3)cc1` (stereo not given), the cytotoxicity at 10 µM is 15.3%.

`Cc1noc([C@@]23CCO[C@@H]2CCN(C(=O)c2ccsc2)C3)n1`: the cytotoxicity at 10 µM came out at 9.1%.

As for `COc1nn(C)c2c1CCCN(C(=O)c1ccsc1)C2`, the cytotoxicity at 10 µM is -0.414%.

Take `C[C@@H]1C[C@@H]2CCN(C(=O)c3ccncn3)C[C@H]2O1`: the cytotoxicity at 10 µM was -1.55%.

As for `CCCNS(=O)(=O)c1cnccc1N1CCN(C(C)C)CC1`, the cytotoxicity at 10 µM was -1.32%.

Take `CC(=O)c1c(C)nn(S(=O)(=O)c2ccc(C)cc2)c1C`: the cytotoxicity at 10 µM was -1.61%.

`O=C(Cn1nc(-c2cccs2)ccc1=O)N1CCCCCC1`: the cytotoxicity at 10 µM is -2.7%.

As to `COC(=O)c1ccn(COc2ccccc2Cl)n1`, the cytotoxicity at 10 µM came out at 8.99%.

As to `CCN1CCN(C(=O)c2cc(-c3cccs3)cs2)CC1`, the cytotoxicity at 10 µM is 2.93%.

Regarding `CN1CCN(C(=O)CCn2c(C(F)(F)F)cc3cccnc32)CC1`, the cytotoxicity at 10 µM is -31.9%.

For `O=C(Cc1cccs1)N1CCOC(c2cccc(O)c2)C1` (stereo not given), the cytotoxicity at 10 µM was determined as 0.631%.

Consider `CCOC1CCN(C(=O)c2ccc(-c3cccc(C)c3)[nH]c2=O)CC1`, for which the cytotoxicity at 10 µM stood at 3.08%.

As for `CCc1nc(CC)n(CC(=O)N(C)Cc2ccc(F)cc2)n1`, the cytotoxicity at 10 µM stood at 5.25%.

Turning to `CC(C)C(C)NC(=O)Nc1cccc(OCC#N)c1` (stereo not given), the cytotoxicity at 10 µM is -1.13%.

`COc1cc(C)ccc1OCC(=O)NS(=O)(=O)c1cccnc1`: the cytotoxicity at 10 µM stood at 4.03%.

Take `COc1cc(C)ccc1OCCC(=O)N1CCCC(n2cncn2)C1` (stereo not given): the cytotoxicity at 10 µM was -2.69%.

As for `Cc1c(CS(C)(=O)=O)cccc1NC(=O)CC1CCCC1`, the cytotoxicity at 10 µM was -6.72%.

As to `COCCN1CCC(CNC(=O)c2c[nH]c(=O)c(Cl)c2)CC1`, the cytotoxicity at 10 µM is 9.05%.

As to `COc1cc(C(C)=O)ccc1OCC(=O)N(Cc1ccsc1)C1CC1`, the cytotoxicity at 10 µM is 1.88%.

On to `CC(C)NC(=O)CCNC(=O)Nc1cnn(-c2ccccc2F)c1`, for which the cytotoxicity at 10 µM turned out to be 1.21%.

With `CN(Cc1nccn1CC(F)(F)F)C(=O)c1cccc(N(C)C)c1`, the cytotoxicity at 10 µM was determined as 3.92%.

`CC(C)N(C)CC(=O)NCC(Cc1ccc(F)cc1)C(N)=O` (stereo not given): the cytotoxicity at 10 µM turned out to be 13.6%.

Consider `Cc1cc(NC(=O)C2CCCN(C(=O)NCC(C)C)C2)ccn1` (stereo not given), for which the cytotoxicity at 10 µM was -10.5%.

`Cc1ccc(NS(C)(=O)=O)c(C(=O)NCCC(=O)NC(C)C)c1`: the cytotoxicity at 10 µM was -0.141%.

Turning to `CC(C)c1nc2c(n1C)CCN(CCc1ccccn1)C2`, the cytotoxicity at 10 µM was -2.01%.

As to `CC(C)(C)CC(=O)NS(=O)(=O)c1ccc(F)cc1C(F)(F)F`, the cytotoxicity at 10 µM was -4.3%.

With `Cc1cnn(CCC(=O)Nc2ccc(F)cc2OCC2CC2)c1`, the cytotoxicity at 10 µM is -4.11%.

`CC(=O)NCCSCCOc1cccc(Br)c1`: the cytotoxicity at 10 µM turned out to be 10.1%.

On to `Cc1cccc(N(CCC(N)=O)CC(=O)NC2CCCC2)c1`, for which the cytotoxicity at 10 µM was -20%.

With `O=C(Nc1ccccc1)c1ccc(NCc2ccncc2)nn1`, the cytotoxicity at 10 µM is -3.17%.

With `CN(C)c1ccc(NC(=O)N2CCCCCC2c2ccncc2)cn1` (stereo not given), the cytotoxicity at 10 µM was found to be 0.462%.

Consider `Cn1ncc2c1C(COCC1CC1)CN(S(=O)(=O)C1CC1)C2` (stereo not given), for which the cytotoxicity at 10 µM is -74.3%.

On to `OC[C@@H]1CCCN1c1nccc(-c2c[nH]nc2-c2ccncc2)n1`, for which the cytotoxicity at 10 µM was -4.28%.

Take `CN(C)C1(CNc2nccc(C3CCCC3)n2)CCOCC1`: the cytotoxicity at 10 µM is -1.3%.

For the compound `Cc1cc(N(C)CCN(C)C2CCCC2)n2nc(C)cc2n1`, the cytotoxicity at 10 µM was -6.09%.

With `Cn1cnnc1CN1CCC2(CCCN(C3CCCC3)C2=O)C1` (stereo not given), the cytotoxicity at 10 µM was -133%.

Regarding `COc1ccc(N2CCN(C(=O)Cn3nccc3C)CC2(C)C)cc1`, the cytotoxicity at 10 µM was 6.68%.

For the compound `CC(C)c1nc(CN(C)C(=O)C(O)c2ccc(Cl)cc2)cs1` (stereo not given), the cytotoxicity at 10 µM was -150%.

With `CC1(C)CNC(=O)c2nc(C3CCCN(C(=O)C4CC4)C3)[nH]c2C1` (stereo not given), the cytotoxicity at 10 µM was 3.74%.

On to `Cc1ncsc1CN1CCC2(CC1)CC(=O)N(Cc1ccc(Cl)cc1)C2`, for which the cytotoxicity at 10 µM came out at 6.83%.

With `COCc1nc(N2CC[C@H](N(C)C)C2)c2cnn(C)c2n1`, the cytotoxicity at 10 µM was -6.67%.

Consider `O=C(CSc1ccncc1)NC1CC(=O)N(CCc2ccccc2)C1` (stereo not given), for which the cytotoxicity at 10 µM came to 0.318%.

As for `CCCc1nnc(N2CCN(c3ccccc3Cl)CC2)o1`, the cytotoxicity at 10 µM turned out to be 0.426%.

In the case of `O=C(c1cc(COc2ccc3c(c2)OCO3)[nH]n1)N1CCCO1`, the cytotoxicity at 10 µM was -1.59%.

Regarding `CCCN1CCCC2(CCN(Cc3noc(C4CCCC4)n3)C2)C1=O` (stereo not given), the cytotoxicity at 10 µM came out at 0.603%.

With `Cc1cc(C)n(-c2ccc(NCCNS(=O)(=O)c3ccccc3)nn2)n1`, the cytotoxicity at 10 µM is -0.771%.

For the compound `Cc1ncsc1CCC(=O)NC1CCN(c2ccc(Cl)nn2)CC1`, the cytotoxicity at 10 µM was -2.5%.

As to `CN(C)CCNC(=O)c1cc2n(n1)CCN(C(=O)CC(C)(C)C)C2`, the cytotoxicity at 10 µM is -1.85%.

As for `CCOc1ccccc1C(=O)N1CCCC(c2nccn2CCOC)C1` (stereo not given), the cytotoxicity at 10 µM is 1.1%.

Turning to `OC1(CN2CCCC2)COCCN(c2cc(C(F)(F)F)ccn2)C1` (stereo not given), the cytotoxicity at 10 µM is -5.34%.

For the compound `CCOc1ccc(-c2nc(C(=O)NCC3CCOC3)cs2)cc1` (stereo not given), the cytotoxicity at 10 µM is -4.33%.

Turning to `Cc1nn(C)c(C)c1C1COCCN1C(=O)c1ccc(Cl)o1` (stereo not given), the cytotoxicity at 10 µM came out at 2.01%.

Turning to `CCNC(=O)N(C)C(c1ccccc1)c1ccccn1` (stereo not given), the cytotoxicity at 10 µM came out at 1.52%.

Regarding `Cc1nc(C(=O)N2CCOC(c3nc(C(C)C)n[nH]3)C2)c[nH]1` (stereo not given), the cytotoxicity at 10 µM was -1.58%.

Consider `c1ccc(Cc2nnc(CN3CCCC(Cn4cncn4)C3)o2)cc1` (stereo not given), for which the cytotoxicity at 10 µM is -4.51%.

As for `Cc1cc(C)n(C2CCCN(C(=O)Cc3cn4ccsc4n3)C2)n1` (stereo not given), the cytotoxicity at 10 µM is -6.07%.

In the case of `Cc1cnc(C(=O)NC(CN2CCCC2=O)c2ccccc2)cn1` (stereo not given), the cytotoxicity at 10 µM is -8.8%.

For the compound `O=C(Nc1ccncc1)C1=NN(c2ccccc2)C(=O)CN1`, the cytotoxicity at 10 µM worked out at 2.76%.

In the case of `Cc1csc(N2CCN(C(=O)CCn3cccn3)CC2)n1`, the cytotoxicity at 10 µM was -9.41%.

Consider `Cc1nn(C)c(N2CCOCC2)c1CN[C@@H]1c2ccccc2C[C@@H]1O`, for which the cytotoxicity at 10 µM is -12.2%.

Regarding `CCc1n[nH]c(C2CN(C(=O)c3cc(C(N)=O)cs3)CCO2)n1` (stereo not given), the cytotoxicity at 10 µM was -17.5%.

In the case of `CC(=O)NC1CCCN(C(=O)Nc2cccnc2-n2cccn2)C1` (stereo not given), the cytotoxicity at 10 µM is -15.3%.

In the case of `CCn1ccnc1CN1CCCN(C(=O)COC2CCCCC2)CC1`, the cytotoxicity at 10 µM was -11.7%.

On to `CC(=O)Nc1nc(C(=O)NCc2ccc(OC(C)C)nc2)cs1`, for which the cytotoxicity at 10 µM is -2.45%.

`Cc1noc(CCCC(=O)NC(C)c2cccnc2)n1` (stereo not given): the cytotoxicity at 10 µM was -12.5%.

In the case of `O=C(c1ccc(-n2cccn2)nc1)N1CCC(Nc2cccnn2)CC1`, the cytotoxicity at 10 µM was -1.08%.

Consider `O=C1N(Cc2cccc(Cl)c2)CCC12CCCNC2` (stereo not given), for which the cytotoxicity at 10 µM is -16.5%.

Consider `Cc1ccc(O[C@@H]2C[C@H]3CN(Cc4nccn4C)CCN3C2)cc1`, for which the cytotoxicity at 10 µM stood at 3.39%.

On to `O=C(CC1CCC2(CC1)CCN(Cc1ccncc1)CC2)N1CCCC1`, for which the cytotoxicity at 10 µM was found to be 6.72%.

`CC(=O)N1CCCC1c1nnn2cc(NCc3cccnc3)ccc12` (stereo not given): the cytotoxicity at 10 µM was determined as 17.1%.

`COc1ccc(CN2C[C@H]3CCC[C@@H](CN(C)C4CC4)[C@H]3C2)cn1`: the cytotoxicity at 10 µM came to 4.56%.

Consider `c1cncc(COCc2nnc3n2CCN(CC2CC2)C3)c1`, for which the cytotoxicity at 10 µM was -3.03%.

For the compound `O=C([C@H]1C[C@@H]2CCN(C3CCOCC3)C[C@@H]2O1)N1CCOCC1`, the cytotoxicity at 10 µM was -2.56%.

On to `Cc1oncc1C(=O)N1CCC2(CC1)CC(N1CCOCC1)C2`, for which the cytotoxicity at 10 µM was -2.69%.

For `Fc1cnc(N2CCCC3(CN(Cc4ccccc4)CCO3)C2)nc1` (stereo not given), the cytotoxicity at 10 µM came out at 12.4%.

As for `O=C(NCc1ccco1)[C@H]1C[C@H]2OCC[C@H]2N(C(=O)c2ccncc2)C1`, the cytotoxicity at 10 µM is -5.34%.

On to `CN1CCN(Cc2cccnc2)C2(CCN(Cc3ccccn3)C2)C1=O` (stereo not given), for which the cytotoxicity at 10 µM is -3.66%.

As to `O=C(c1ncccn1)N1C[C@H]2CCC[C@@]2(COCc2ccncc2)C1`, the cytotoxicity at 10 µM is -3.08%.

On to `CC(C)=CCN1C(=O)[C@@H]2CC[C@H]1CN(C(=O)CCc1nnc(Cl)[nH]1)C2`, for which the cytotoxicity at 10 µM amounted to 2.96%.

Turning to `O=C(NCC1(COc2cnccn2)C[C@@H](O)[C@@H](O)C1)C1CCCC1` (stereo not given in full), the cytotoxicity at 10 µM was -1.81%.
